High-throughput results from PubChem.
In the library only some 2.2% were active in any assay of this set; here they are far more common.
HCV NS3 hel inh: blocks Hepatitis C virus NS3 helicase unwinding; NS3 helicase DNA unwinding, Cy5 molecular beacon fluorescence; inhibition, % at 10.9 µM; 290,000 tested, 0.56% active;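 active = inhibition above the mean of all tested compounds plus 3 SD, set per campaign, cut at about 35% in these data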;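 also: 0% = DMSO wells and 100% = thioflavine S control wells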
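Control set: DMSO versus 110 µM thioflavine S; Material: NS3 helicase fragment of HCV; Measured by: Cy5 fluorescence at 0 and 60 min, beacon hairpin quenching; Read-out basis: percent inhibition from t60/t0 fluorescence ratio; Times: reaction time 60 min, 25 °C; Repeats: single replicate; Compound dosing: single dose, 10.9 µM nominal final, DMSO 0.8% final.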
GRK2 aptamer HTS: inhibitors of human GRK2 displacing RNA aptamer; 330,000 tested, 0.59% active; AID 488847; bead flow cytometry, FAM-aptamer displacement from GRK2; inhibition of aptamer binding, % at 10 µM;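 active = inhibition of aptamer binding above 40%, roughly 3 SD of noise, on plates passing a quality check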;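 also: median bead fluorescence of bound FAM aptamer so fluorescent compounds give negative values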
GPR7 antagonist: blocks human GPR7 receptor signaling; AID 1861; GPR7-expressing cells, fluorescence antagonist assay; P48145; 290,000 tested, 1.1% active; inhibition, % at 4.4 µM; in the data active = inhibition above about 16%, passing the limit was not always enough;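 also: cells stimulated with the agonist NPW; 0% = agonist with vehicle and 100% = vehicle without agonist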
FID counter: displaces DNA intercalator in HCV helicase counter-screen. 290,000 tested, 0.17% active. DNA fluorescent intercalator displacement, fluorescence. inhibition, % at 7.9 µM; in the data active = inhibition above about 37%;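 also: 0% = vehicle and 100% = reference compound; higher means more ethidium bromide displaced from hairpin DNA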
core dimer inh: blocks dimerization of HCV core protein. 300,000 tested, 0.33% active. AID 1899. inhibition, % at 5 µM. TR-FRET GST/Flag-core106 dimerization, 1536-well;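 active = inhibition above the mean of all tested compounds plus 3 SD, set per screening campaign, cut at about 45% in these data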
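System: GST/Flag-tagged HCV core106 proteins. Incubation: compound-protein-antibody incubation 4 h at 22.5 °C. Technique: HTRF with 340 nm excitation, 617/671 nm emission. Medium: KF-containing HEPES buffer, pH 7.45, DTT, CHAPS, BSA. Read-out: inhibition (%) from 671 over 617 nm ratio. Also added: Eu(K)-anti-GST 90 ng/mL plus XL665-anti-Flag 1 µg/mL.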
DAGLB inh: diacylglycerol lipase beta (human) inhibition. Q8NCG7. HEK293T DAGLB membrane lysate, EnzChek fluorogenic substrate. inhibition, % at 5.17 µM. 340,000 tested, 0.059% active; in the data active = inhibition above about 34%;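 also: 0% = enzyme with vehicle and 100% = wells lacking enzyme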
Target sequence (Q8NCG7 whole entry, looked up): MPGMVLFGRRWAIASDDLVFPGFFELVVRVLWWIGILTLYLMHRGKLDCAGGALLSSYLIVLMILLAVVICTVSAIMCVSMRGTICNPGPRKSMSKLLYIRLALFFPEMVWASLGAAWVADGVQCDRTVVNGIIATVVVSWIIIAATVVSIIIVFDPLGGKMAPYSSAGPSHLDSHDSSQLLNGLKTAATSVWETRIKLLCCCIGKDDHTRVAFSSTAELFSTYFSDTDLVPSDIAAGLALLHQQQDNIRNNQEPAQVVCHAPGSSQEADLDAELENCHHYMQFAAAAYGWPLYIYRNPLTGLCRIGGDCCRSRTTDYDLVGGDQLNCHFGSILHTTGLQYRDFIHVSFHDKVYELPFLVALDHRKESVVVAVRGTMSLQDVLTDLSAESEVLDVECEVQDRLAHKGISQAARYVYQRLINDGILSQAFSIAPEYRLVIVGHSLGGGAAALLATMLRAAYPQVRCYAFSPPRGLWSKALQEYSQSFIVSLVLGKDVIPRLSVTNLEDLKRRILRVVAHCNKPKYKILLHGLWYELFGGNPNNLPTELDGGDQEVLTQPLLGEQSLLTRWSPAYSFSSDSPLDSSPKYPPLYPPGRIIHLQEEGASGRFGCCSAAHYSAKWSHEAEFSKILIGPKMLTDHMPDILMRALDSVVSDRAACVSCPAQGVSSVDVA
* = called active by the depositor; . = not tested or not shown.

SMILES | HCV NS3 hel inh | GRK2 aptamer HTS | GPR7 antagonist | FID counter | core dimer inh | DAGLB inh
CN(C)S(=O)(=O)n1cnc(-c2ccccc2)c1-c1ccccc1 | -10.0 | 2.0 | -0.3 | -7.0 | -5.9 | -2.6
Cc1ccc(Cl)cc1NC(=O)Cn1nc(-c2cccs2)ccc1=O | 27.3 | 1.0 | 10.3 | -24.4 | -18.9 | 0.0
C=CCc1cc(Cl)ccc1OCCNCCN1CCOCC1 | -8.8 | 0.0 | 4.4 | 39.2* | -2.1 | 0.4
CC(C)(O)C(=O)NN(C(=O)c1ccccc1)c1ccc2ccccc2c1 | -8.0 | 8.0 | 8.8 | -4.1 | -8.5 | -0.4
O=C(Nc1cccc(Cl)c1)C1C2CCC3C(CCC21)C3(Cl)Cl (stereo unspecified) | -19.0 | 0.0 | 41.5* | 2.0 | 12.0 | -15.2
CC(Sc1nnc(C(C)Oc2ccc(F)cc2)o1)C(=O)NCc1ccc2c(c1)OCO2 (stereo unspecified) | . | . | . | . | . | -6.4
C=CC[n+]1c(/C=C2\C=Cc3cc(C)ccc3N2CC)ccc2ccccc21 | -9.1 | 3.0 | 35.4* | 2.9 | -7.2 | 9.4
CCOc1ccc(NCc2cccn2-c2nnc(N3CCC(C(=O)NCCCN4CCCCC4C)CC3)s2)cc1 (stereo unspecified) | -86.0 | 0.0 | -3.3 | 26.2 | -11.2 | -1.4
Cc1ccc(N(NC(=O)C(O)(c2ccccc2)c2ccccc2)C(=O)CCl)cc1 | -6.4 | 1.0 | 10.8 | -11.8 | 10.8 | 6.5
CC(C)CC(=O)c1c[nH]c(C(=O)N2CCN(Cc3ccccc3)CC2)c1 | -9.6 | 0.0 | -9.8 | -25.9 | -6.6 | 0.2
CCS(=O)(=O)C1=NN2C(=N)/C(=C\c3ccc(OS(=O)(=O)c4ccccc4)c(OC)c3)C(=O)N=C2S1 | 19.0 | 41.0* | -2.6 | 15.2 | 20.5 | .
Cc1ccc(-c2nc3ccc([N+](=O)[O-])cc3[nH]2)cc1 | -1.2 | 1.0 | 53.5* | 8.9 | 1.0 | -1.6
COC(=O)COc1ccc(S(=O)(=O)NC2CCCCCC2)cc1 | 1.1 | 0.0 | 1.7 | -4.6 | 1.1 | -2.5
O=C(Nc1nc(-c2ccco2)c(-c2ccco2)s1)c1cnccn1 | . | 0.0 | . | . | 68.8* | .
COc1cc(-c2noc(C)c2/C=C/c2ccc(C(=O)O)cc2)cc(OC)c1OC | 23.2 | 29.0 | 4.8 | -36.4 | -4.5 | 4.3
COc1ccc(C[C@H]2CN3C(=NC[C@H]3C)N2CCNC(=O)c2ccc(C)c(Br)c2)cc1 | -64.3 | . | 21.6 | 39.9* | -8.0 | 1.1
O=C(NCCc1ccccc1)c1ccc2nc(-c3ccco3)c(-c3ccco3)nc2c1 | 22.7 | 1.0 | 5.8 | -17.6 | 65.2* | 10.2
O=C1C2CC=C(Cl)CC2C(=O)N1CCC[n+]1cccc2ccccc21 (stereo unspecified) | -3.7 | 83.0* | -11.8 | 4.6 | -3.9 | 2.0
COC(=O)c1ccc(Oc2coc3cc(OCc4ccc([N+](=O)[O-])cc4)ccc3c2=O)cc1 | 12.4 | 0.0 | -4.2 | -3.9 | 67.6* | 3.1
Cc1ccc(-n2c(-c3ccc(Br)cc3)c[n+]3c2CCc2ccc4cccnc4c2-3)cc1 | -88.7 | 0.0 | 65.0* | 13.8 | 7.0 | 5.3
CN(C)CCCN(C(=O)c1ccc(C(=O)c2ccccc2)cc1)c1nc2cc3c(cc2s1)OCO3 | -39.2 | 0.0 | 19.4 | 44.2* | -28.7 | -1.7
Cc1ccccc1OCC(=O)OCC(=O)c1ccc[nH]1 | . | 1.0 | . | . | . | -1.2
CCN(C(=O)COC(=O)c1nc(Cl)ccc1Cl)c1c(N)n(Cc2ccccc2)c(=O)[nH]c1=O | . | . | . | . | . | 1.2
CCOc1cc(CNCCc2ccc(S(N)(=O)=O)cc2)ccc1OCc1ccc(Cl)cc1 | -90.8 | 0.0 | 51.1* | 36.8* | -13.9 | 3.0
COc1ccc(-n2c(-c3cccc(OC)c3)nc(=S)c3c2CCCC3)cc1 | 0.8 | 3.0 | 19.8 | -8.0 | 66.5* | -2.8
SMILES | HCV NS3 hel inh | GRK2 aptamer HTS | GPR7 antagonist | FID counter | core dimer inh | DAGLB inh
CC1CCCCN1C(=O)COC(=O)c1cc([N+](=O)[O-])ccc1N1CCOCC1 (stereo unspecified) | . | 0.0 | . | . | -0.2 | -0.3
O=C1/C(=C2\C(=O)N(Cc3ccc(F)cc3)c3ccccc32)SC(=S)N1CCS(=O)(=O)O | -24.3 | 0.0 | -0.5 | 39.0* | 4.8 | 6.7
CC(=O)N1CCN(c2ccccc2NC(=O)COc2ccc(Cl)cc2Cl)CC1 | -13.9 | 0.0 | 18.5* | -43.1 | 12.0 | -2.1
Cc1ccc(-c2noc(CCC(=O)NCCCN3CCN(c4cccc(Cl)c4)CC3)n2)cc1 | -64.0 | 1.0 | 19.0* | 8.0 | -12.7 | -3.4
CC1(C)CC(NC(=O)Cc2ccccc2)CC(C)(C)N1 | 2.3 | 0.0 | -7.4 | -3.7 | -5.2 | -0.1
CCN(CCNC(=O)C1CCN(Cc2nc(-c3ccc(Cl)cc3)oc2C)CC1)c1ccccc1 | -47.0 | 0.0 | 53.2* | 44.1* | 2.1 | 1.6
O=C(Cc1cccs1)Nc1nnc(Cc2ccccc2)s1 | 12.1 | 12.0 | -1.6 | -17.1 | 82.6* | 3.1
CCOc1ccccc1N1Cc2ccccc2C1 | 9.5 | 8.0 | -4.7 | -3.5 | 53.6* | 2.6
COC(=O)C1CCN(C(=O)c2oc3c(Cl)cc(C)cc3c2C)CC1 | -0.3 | 0.0 | -9.9 | -50.0 | 2.2 | -19.9
CCCN(C(=O)Cn1ncc2c(=O)oc3ccccc3c21)c1cccc(C)c1 | -2.6 | 6.0 | -3.0 | -29.2 | 9.3 | -0.6
CCCN1CCC(NCc2cn(C)nc2-c2ccc(Oc3ccccc3)cc2)CC1 | -60.9 | 0.0 | 6.2 | 38.9* | 3.4 | -1.8
COc1ccc(-c2cc(-c3ccccc3)c(C#N)c(S(C)=O)n2)cc1 (stereo unspecified) | 0.9 | 0.0 | 69.6* | -30.5 | 35.9 | 0.5
Cc1ccc(C(=O)N2CC(C)CC(C)C2)cc1NC1=NC2CS(=O)(=O)CC2S1 (stereo unspecified) | -3.9 | 1.0 | 1.4 | -19.5 | 5.3 | 0.0
FC(F)(F)c1cnc(Oc2ccccc2-c2nnco2)c(Cl)c1 | 2.7 | 58.0* | -12.2 | -7.6 | 5.5 | 0.7
COc1ccc(C2=NN(c3nc(-c4ccccc4)c(CC(=O)O)s3)C(c3ccco3)C2)cc1 (stereo unspecified) | 30.1 | 6.0 | 4.1 | -26.4 | 86.9* | 4.2
CC(C)[C@H](NC(=O)N1c2ccccc2NC(=O)[C@@H]1C(C)C)C(=O)N1CCC(C(=O)O)CC1 | -3.3 | 2.0 | 2.0 | -10.4 | -0.2 | 0.4
CCC(C)SCC(=O)Nc1ccc(S(=O)(=O)N2CCOCC2)cc1OC (stereo unspecified) | 1.2 | 0.0 | -18.3 | -27.7 | 2.9 | -2.1
CN(C)CCCN(CCCN(C)C)C(=S)Nc1ccc(S(=O)(=O)N2CCOCC2)cc1 | 10.2 | 1.0 | -8.3 | 37.4* | -1.7 | -1.1
COc1ccccc1CCC(=O)N(C)CC(=O)Nc1ccc(F)cc1 | -1.4 | 0.0 | -14.8 | -19.0 | -12.1 | -5.2
Cc1cc(NC(=O)Nc2ccc(Cl)c(Cl)c2)no1 | . | 1.0 | . | . | -5.5 | -4.3
Cc1ccccc1CN1CCNC(=O)C1CC(=O)NCCN1CCCCC1=O (stereo unspecified) | 1.9 | 3.0 | -13.5 | -12.4 | 7.7 | -2.0
